The results in this text go back to ChEMBL document CHEMBL4000187, “Design and synthesis of emodin derivatives as novel inhibitors of ATP-citrate lyase” (Eur J Med Chem, 2017).

Active and inactive are the calls of the source. No cut-off for these calls is given here.

The target in assay [1] is T1, ATP-citrate synthase (Homo sapiens) (UniProt P53396).
T1 sequence (whole entry): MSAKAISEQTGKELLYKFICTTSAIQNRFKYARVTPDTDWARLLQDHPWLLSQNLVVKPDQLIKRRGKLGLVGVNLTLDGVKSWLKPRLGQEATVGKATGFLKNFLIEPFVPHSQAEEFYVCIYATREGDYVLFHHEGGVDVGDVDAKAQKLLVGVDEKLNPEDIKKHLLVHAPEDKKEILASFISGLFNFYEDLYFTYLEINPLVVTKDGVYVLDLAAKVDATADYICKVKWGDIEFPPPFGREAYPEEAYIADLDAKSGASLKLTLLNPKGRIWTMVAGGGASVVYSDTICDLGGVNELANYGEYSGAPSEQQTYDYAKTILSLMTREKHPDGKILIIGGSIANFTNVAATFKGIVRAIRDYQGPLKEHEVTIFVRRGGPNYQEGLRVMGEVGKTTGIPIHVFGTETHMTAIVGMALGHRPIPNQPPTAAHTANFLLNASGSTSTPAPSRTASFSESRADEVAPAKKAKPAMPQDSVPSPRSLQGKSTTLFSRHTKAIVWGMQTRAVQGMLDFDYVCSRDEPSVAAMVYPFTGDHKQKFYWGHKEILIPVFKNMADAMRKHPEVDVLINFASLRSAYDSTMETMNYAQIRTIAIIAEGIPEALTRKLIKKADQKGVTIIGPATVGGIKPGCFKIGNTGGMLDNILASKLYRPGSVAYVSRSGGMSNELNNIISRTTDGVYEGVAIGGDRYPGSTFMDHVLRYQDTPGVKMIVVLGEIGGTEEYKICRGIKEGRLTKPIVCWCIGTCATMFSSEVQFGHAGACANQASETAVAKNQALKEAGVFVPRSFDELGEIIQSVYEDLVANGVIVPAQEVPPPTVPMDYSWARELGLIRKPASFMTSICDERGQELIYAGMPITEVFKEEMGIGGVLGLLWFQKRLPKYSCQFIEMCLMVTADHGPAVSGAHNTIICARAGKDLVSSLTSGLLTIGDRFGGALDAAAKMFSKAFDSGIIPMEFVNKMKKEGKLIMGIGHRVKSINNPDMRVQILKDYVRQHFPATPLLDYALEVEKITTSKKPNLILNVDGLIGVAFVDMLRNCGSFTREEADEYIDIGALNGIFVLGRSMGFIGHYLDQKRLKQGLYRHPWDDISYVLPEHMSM
Description: Inhibition of ATP citrate lyase (unknown origin) at 10 uM using sodium citrate as substrate after 60 mins by ADP-Glo luminescence assay relative to control. Put shortly:
(§1)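 ADP-Glo reagent then added for 45 min at room temperature, and ADP formed was read by luminescence. Dose-response run in duplicate over 0.03–30 µM in 3.3-fold serial dilutions.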

The target in the next assay is T2, ATP-citrate synthase (Homo sapiens, UniProt P53396).
T2 sequence (P53396 whole entry): T1 sequence (whole entry)
Description: Inhibition of ATP citrate lyase (unknown origin) using sodium citrate as substrate after 60 mins by ADP-Glo luminescence assay. The procedure, abridged: as §1
In general terms: In ADP-Glo the light output rises with the ADP produced.

Assay [2] has as its system A549. Description: Antiproliferative activity against human A549 cells at 5 uM after 24 hrs by WST1 assay relative to control. Type of assay: functional. The following applies: A549, 24 h. The procedure, abridged:
(§2)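 A549 cells seeded at 5 × 10⁴/well in Ham's F-12 with 10% FBS, with or without compound, cultured 24 h at 37 °C in 5% CO₂. Single-concentration screen at 5 µM; dose-escalation at 1, 5, 10 µM. WST-1 reagent added, 1 h incubation, absorbance at 450 nm. ACL shRNA/siRNA knockdown served as positive control.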
For orientation: Tetrazolium dyes change colour on reduction, which living cells bring about.

For assay [3], the system named is A549. Description: Inhibition of cancer stemness in human A549 cells under 3D culture condition assessed as induction of apoptosis in spheroid at 25 uM by Hoechst 33342/Sytox green staining-based confocal microscopic method. The format is functional, cell-based. The procedure, abridged: (§3)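 Cells seeded at 2000 per well onto 1.5% agarose-coated wells and grown 2 days at 37 °C, 5% CO₂ to form spheroids before treatment. Staining used Hoechst 33342 for all nuclei plus Sytox Green for dead cells, each at 1:10,000 final. Confocal imaging measured spheroid inner area and Sytox Green integrated density (IntDen), with IntDen/Area as the index.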

Assay [4] concerns HMLE. Description: Inhibition of cancer stemness in snail expressing HMLE cells under 3D culture condition assessed as reduction in spheroid size at 25 uM by Hoechst 33342/Sytox green staining-based confocal microscopic method. Type of assay: functional, cell-based. The following applies: Homo sapiens. The procedure, abridged: as §3
Assay [5] relates to HMLE. Description: Inhibition of cancer stemness in snail expressing HMLE cells under 3D culture condition assessed as induction of apoptosis in spheroid at 25 uM by Hoechst 33342/Sytox green staining-based confocal microscopic method. The following applies: Homo sapiens. Type of assay: functional, cell-based. Put shortly:
as §3

Assay [6] deals with A549. Description: Inhibition of cancer stemness in human A549 cells under 3D culture condition assessed as reduction in spheroid size at 25 uM by Hoechst 33342/Sytox green staining-based confocal microscopic method. The format is functional, cell-based. The procedure, abridged: as §3
Assay [7] deals with A549. Description: Inhibition of cancer stemness in human A549 cells under 3D culture condition assessed as induction of apoptosis in spheroid by Hoechst 33342/Sytox green staining-based confocal microscopic method. The format is functional, cell-based. Put shortly: as §3
Assay [8] concerns HMLE. Description: Inhibition of cancer stemness in snail expressing HMLE cells under 3D culture condition assessed as reduction in spheroid size by Hoechst 33342/Sytox green staining-based confocal microscopic method. Type of assay: functional, cell-based. The conditions noted are these: Homo sapiens. Put shortly:
as §3

Assay [9] deals with A549. Description: Inhibition of cancer stemness in human A549 cells under 3D culture condition assessed as reduction in spheroid size by Hoechst 33342/Sytox green staining-based confocal microscopic method. The format is functional, cell-based. The procedure, abridged: as §3
Assay [10] concerns the target T1, ATP-citrate synthase (Homo sapiens). Description: Inhibition of ATP citrate lyase (unknown origin) at 3.3 uM using sodium citrate as substrate after 60 mins by ADP-Glo luminescence assay relative to control. The procedure, abridged:
as §1

The test system of assay [11] is A549. Description: Antiproliferative activity against human A549 cells after 24 hrs by WST1 assay. The format is functional, cell-based. The procedure, abridged:
as §2

Assay [12] concerns A549. Description: Antiproliferative activity against human A549 cells at 10 uM after 24 hrs by WST1 assay relative to control. The format is functional. The conditions noted are these: A549, 24 h. The procedure, abridged:
as §2

Assay [13] concerns HMLE. Description: Inhibition of cancer stemness in snail expressing HMLE cells under 3D culture condition assessed as induction of apoptosis in spheroid by Hoechst 33342/Sytox green staining-based confocal microscopic method. Type of assay: functional, cell-based. The following applies: Homo sapiens. Put shortly: as §3

As usually defined, the inhibition is the change of the read-out against control, counted positive when it falls. `Cc1ccc(-c2c(O)cc3c(c2O)C(=O)c2c(O)cc(C)cc2C3=O)cc1` displayed an inhibition in [1] of 0%.

The molecule `Cc1cc(O)c2c(c1)C(=O)c1cc(O)c(CN(C)c3ccccc3)c(O)c1C2=O` registered an inhibition in [1] of 6%. Same read-out and setting: the figure for `Cc1cc(O)c2c(c1)C(=O)c1cc(O)c(-c3ccccc3)c(O)c1C2=O` is 8%; for `Cc1cc(O)c2c(c1)C(=O)c1cc(O)c(CN3CCOCC3)c(O)c1C2=O` it is 10%.

The term IC50 denotes the midpoint of a concentration-inhibition curve. A low value points to greater potency. Turning to `Cc1cc(O)c2c(c1)C(=O)c1cc(O)c(-c3cccnc3)c(O)c1C2=O`, it took 21.1 µM to reach half-maximal inhibition at ATP-citrate synthase (IC50). Molecule `COc1cc2c(c(OC)c1Cl)C(=O)c1c(OC)cc(C)cc1C2=O` had an inhibition in assay [1] of 0%.

`Cc1cc(O)c2c(c1)C(=O)c1cc(O)cc(O)c1C2=O`: the inhibition in assay [1] turned out to be 0%. Still for that read-out and setting: for `COc1cc(OC)cc(-c2c(O)cc3c(c2O)C(=O)c2c(O)cc(C)cc2C3=O)c1` the value was 0%. As for `Cc1cc(O)c2c(c1)C(=O)c1cc(O)c(Cl)c(O)c1C2=O`, the inhibition at 5 µM in the assay on A549 [2] lay in the range of 40 to 80%. This molecule also yielded an IC50 at ATP-citrate synthase of 12.6 µM. On to `Cc1cc(O)c2c(c1)C(=O)c1cc3c(c(O)c1C2=O)CN(c1ccccc1)CO3`, for which, at ATP-citrate synthase, inhibition was half-maximal at 25.8 µM (IC50). Same read-out and setting: for `Cc1cc(O)c2c(c1)C(=O)c1cc(O)c(I)c(O)c1C2=O` the value was 7.5 µM. As to `COc1ccc(-c2ccccc2)cc1NS(=O)(=O)c1cc(Cl)cc(Cl)c1O`, the inhibition result with A549 [3], with HMLE [4], with HMLE [5] and in the assay with A549 [6] was “Active” each time. `COc1cccc(-c2c(O)cc3c(c2O)C(=O)c2c(O)cc(C)cc2C3=O)c1` gave an IC50 against ATP-citrate synthase of 21.2 µM. Take `Cc1cc(O)c2c(c1)C(=O)c1c(Br)c(O)c(Br)c(O)c1C2=O`: the inhibition entry in the assay on A549 [7] was “Dose-dependent effect”; in the assay with HMLE [8] it was “Dose-dependent effect”; in assay [1], > 99%; with A549 [9], “Dose-dependent effect”; in assay [10], > 99%; with A549 [11] it was “Dose-dependent effect”. In addition, the inhibition result in the assay with HMLE [13] was “Dose-dependent effect”. In the assay on A549 [2], this molecule had an inhibition at 5 µM of 40 to 80%. The same molecule registered an IC50 on ATP-citrate synthase of 2.9 µM. In the assay on A549 [12], this molecule came in with an inhibition at 10 µM of 100%. For `Cc1cc(O)c2c(c1)C(=O)c1cc(O)c(CN3CCCCC3)c(O)c1C2=O`, in [1], the inhibition came to 6%. Still for that read-out and setting: for `Cc1cc(O)c2c(c1)C(=O)c1cc(O)c(-c3ccncc3)c(O)c1C2=O` the value was 0%. In turn, `Cc1cc(O)c2c(c1)C(=O)c1cc(O)c(-c3cnn(C)c3)c(O)c1C2=O` had an inhibition at 5 µM with A549 [2] of 40 to 80%. The same molecule returned an IC50 against ATP-citrate synthase of 13.3 µM. Also, the inhibition entry with A549 [11] was “Dose-dependent effect”. In turn, `Cc1cc(O)c2c(c1)C(=O)c1c(c(O)c(-c3cccnc3)c(O)c1-c1cccnc1)C2=O` showed an IC50 at ATP-citrate synthase of 23.5 µM. In assay [1], `Cc1cc(O)c2c(c1)Cc1cc(O)cc(O)c1C2=O` had an inhibition of 0%. In the case of `Cc1cccc(-c2c(O)cc3c(c2O)C(=O)c2c(O)cc(C)cc2C3=O)c1`, on ATP-citrate synthase, the IC50 stood at 30 µM. On the same count and under the same terms, for `COc1ccc(-c2c(O)cc3c(c2O)C(=O)c2c(O)cc(C)cc2C3=O)cc1` the value was 18.8 µM; for `Cc1cc(O)c2c(c1)C(=O)c1cc3c(c(O)c1C2=O)CN(c1ccc2ocnc2c1)CO3`, 29.7 µM. `Cc1cc(O)c2c(c1)Cc1c(Cl)c(O)cc(O)c1C2=O` showed an inhibition at 5 µM in the assay with A549 [2] of 40 to 80%. Further, on ATP-citrate synthase, half-maximal inhibition (IC50) was put at 3.8 µM.

Regarding `Cc1cc(O)c2c(c1)C(=O)c1c(Cl)c(O)cc(O)c1C2=O`, the inhibition at 5 µM with A549 [2] was 40 to 80%. The molecule also registered an IC50 on ATP-citrate synthase of 9.6 µM.
